Reference: ChEMBL document CHEMBL4364254 (J Med Chem, 2019)
Calls of active or inactive are those of the source.

How the values were obtained:
[1] = target: 5-hydroxytryptamine receptor 2A (Homo sapiens, UniProt P28223); experiment: Displacement of [125I](+/-)DOI from recombinant human 5HT2A receptor after 60 mins by scintillation counting analysis
[2] = target: Cholecystokinin receptor type A (Homo sapiens, UniProt P32238); experiment: Displacement of [125I]CCK-8s from recombinant human CCK1 receptor after 60 mins by scintillation counting analysis
Chain of Cholecystokinin receptor type A (P32238 whole entry): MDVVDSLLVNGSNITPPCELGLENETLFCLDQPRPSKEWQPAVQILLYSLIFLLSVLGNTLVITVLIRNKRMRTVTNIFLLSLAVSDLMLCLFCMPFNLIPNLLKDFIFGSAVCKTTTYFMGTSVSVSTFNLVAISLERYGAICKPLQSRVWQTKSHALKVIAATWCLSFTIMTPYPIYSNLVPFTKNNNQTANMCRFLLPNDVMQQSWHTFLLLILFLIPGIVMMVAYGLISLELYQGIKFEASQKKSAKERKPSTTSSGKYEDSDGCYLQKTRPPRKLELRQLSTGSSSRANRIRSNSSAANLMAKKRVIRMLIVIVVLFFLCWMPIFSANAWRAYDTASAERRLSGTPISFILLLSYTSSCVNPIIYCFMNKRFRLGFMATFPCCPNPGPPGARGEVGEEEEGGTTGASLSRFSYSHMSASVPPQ

[3] = target: Neuronal acetylcholine receptor; alpha4/beta2 (Homo sapiens, UniProt P17787+P43681); experiment: Displacement of [3H]cytisine from recombinant human alpha4beta2 nAChR after 120 mins by scintillation counting analysis; type: protein-complex assay
Histamine H1 receptor = Histamine H1 receptor (Homo sapiens, UniProt P35367); experiment: Displacement of [3H]pyrilamine from recombinant human H1 receptor after 60 mins by scintillation counting analysis
Mu-type opioid receptor = Mu-type opioid receptor (Homo sapiens, UniProt P35372); experiment: Displacement of [3H]DAMGO from recombinant human MOR after 120 mins by scintillation counting analysis
Vasopressin V1a receptor = Vasopressin V1a receptor (Homo sapiens, UniProt P37288); experiment: Displacement of [3H]AVP from recombinant human V1A receptor after 60 mins by scintillation counting analysis
Chain of Vasopressin V1a receptor (P37288 whole entry): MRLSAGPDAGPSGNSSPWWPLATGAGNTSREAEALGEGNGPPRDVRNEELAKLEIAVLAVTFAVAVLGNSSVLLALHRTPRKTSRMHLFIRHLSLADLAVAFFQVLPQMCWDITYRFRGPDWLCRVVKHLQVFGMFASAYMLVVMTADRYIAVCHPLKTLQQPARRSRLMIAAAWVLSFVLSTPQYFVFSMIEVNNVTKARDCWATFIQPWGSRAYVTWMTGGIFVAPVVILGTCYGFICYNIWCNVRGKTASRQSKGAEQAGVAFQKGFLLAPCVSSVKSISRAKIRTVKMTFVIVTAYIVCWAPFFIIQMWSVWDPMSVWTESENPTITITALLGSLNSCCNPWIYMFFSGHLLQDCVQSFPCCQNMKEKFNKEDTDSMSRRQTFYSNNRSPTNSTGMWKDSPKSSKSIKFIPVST

Endothelin-1 receptor = Endothelin-1 receptor (Homo sapiens, UniProt P25101); experiment: Displacement of [125I]endothelin-1 from recombinant human ETA receptor after 120 mins by scintillation counting analysis
Chain of Endothelin-1 receptor (P25101 whole entry): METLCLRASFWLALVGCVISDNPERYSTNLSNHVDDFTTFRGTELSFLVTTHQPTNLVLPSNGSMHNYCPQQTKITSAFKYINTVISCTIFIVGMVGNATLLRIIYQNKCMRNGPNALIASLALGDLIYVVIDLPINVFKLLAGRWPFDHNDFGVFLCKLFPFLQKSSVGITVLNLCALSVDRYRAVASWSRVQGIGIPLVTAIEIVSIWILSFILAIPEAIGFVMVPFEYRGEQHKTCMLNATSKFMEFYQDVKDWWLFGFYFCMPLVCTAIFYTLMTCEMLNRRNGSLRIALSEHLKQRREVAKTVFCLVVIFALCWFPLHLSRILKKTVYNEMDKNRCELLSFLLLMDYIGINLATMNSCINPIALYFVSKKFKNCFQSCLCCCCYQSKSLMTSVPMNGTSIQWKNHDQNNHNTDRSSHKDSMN

[4] = target: Kappa-type opioid receptor (Homo sapiens, UniProt P41145); experiment: Displacement of [3H]U69593 from recombinant human KOR after 60 mins by scintillation counting analysis
Chain of Kappa-type opioid receptor (P41145 whole entry): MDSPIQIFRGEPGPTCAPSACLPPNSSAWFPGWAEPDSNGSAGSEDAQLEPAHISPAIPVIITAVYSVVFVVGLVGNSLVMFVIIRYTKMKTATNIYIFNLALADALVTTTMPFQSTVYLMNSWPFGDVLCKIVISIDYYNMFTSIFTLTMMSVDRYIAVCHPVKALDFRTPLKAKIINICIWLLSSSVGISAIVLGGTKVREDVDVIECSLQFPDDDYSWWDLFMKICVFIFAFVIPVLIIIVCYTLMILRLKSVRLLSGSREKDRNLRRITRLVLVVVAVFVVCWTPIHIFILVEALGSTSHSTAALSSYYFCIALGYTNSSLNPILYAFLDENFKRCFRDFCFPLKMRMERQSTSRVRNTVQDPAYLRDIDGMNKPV

[5] = target: 5-hydroxytryptamine receptor 1A (Homo sapiens, UniProt P08908); experiment: Displacement of [3H]8-OH-DPAT from recombinant human 5HT1A after 60 mins by scintillation counting analysis
Chain of 5-hydroxytryptamine receptor 1A (P08908 whole entry): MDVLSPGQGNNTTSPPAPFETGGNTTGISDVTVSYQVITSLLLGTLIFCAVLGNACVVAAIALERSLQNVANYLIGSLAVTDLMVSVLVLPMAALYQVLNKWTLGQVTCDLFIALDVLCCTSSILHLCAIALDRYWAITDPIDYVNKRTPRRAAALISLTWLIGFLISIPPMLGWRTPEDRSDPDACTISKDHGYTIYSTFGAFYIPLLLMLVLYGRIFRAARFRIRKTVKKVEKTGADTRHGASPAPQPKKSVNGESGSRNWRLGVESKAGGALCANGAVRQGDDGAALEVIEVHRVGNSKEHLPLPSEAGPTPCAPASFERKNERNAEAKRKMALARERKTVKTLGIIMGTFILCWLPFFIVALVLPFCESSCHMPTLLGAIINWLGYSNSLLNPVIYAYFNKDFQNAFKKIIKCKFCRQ

[6] = Half life in Sprague-Dawley rat plasma at 1 mg/kg, po by LC-MS/MS analysis; type: ADME, organism-based
[7] = target: 3',5'-cyclic-AMP phosphodiesterase 4D (Homo sapiens, UniProt Q08499); experiment: Activity at human recombinant PDE4D2 using [3H]cAMP as substrate measured after 20 mins by scintillation counting analysis
Mus musculus = experiment: Anti-hepatosteatosis activity in ethanol-induced C57BL/6 mouse model of hepatic steatosis assessed as reduction in liver weight at 0.3 mg/kg, po administered once daily via gavage for last 2 weeks of study measured post-last dose; type: functional, organism-based
Outline: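 Female C57BL/6J mice (9 weeks old, 19–21 g) were kept on Lieber–DeCarli liquid diet, with ethanol raised from 1 to 5% (v/v) over 15 d and then held for 4 weeks, pair-fed. Dosing was 0.03, 0.1 or 0.3 mg/kg by oral gavage once daily for the last 2 weeks, in 0.5% Na-CMC/1% NMP/0.3% Tween 80. Read-outs were Oil Red O on 10 μm liver sections imaged at 10× and liver weight normalized to brain weight. n = 6–10 per group; t test versus ethanol + vehicle.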

D(2) dopamine receptor = D(2) dopamine receptor (Homo sapiens, UniProt P14416); experiment: Displacement of [3H]7-OH-DPAT from recombinant human D2s receptor after 60 mins by scintillation counting analysis
Chain of D(2) dopamine receptor (P14416 whole entry): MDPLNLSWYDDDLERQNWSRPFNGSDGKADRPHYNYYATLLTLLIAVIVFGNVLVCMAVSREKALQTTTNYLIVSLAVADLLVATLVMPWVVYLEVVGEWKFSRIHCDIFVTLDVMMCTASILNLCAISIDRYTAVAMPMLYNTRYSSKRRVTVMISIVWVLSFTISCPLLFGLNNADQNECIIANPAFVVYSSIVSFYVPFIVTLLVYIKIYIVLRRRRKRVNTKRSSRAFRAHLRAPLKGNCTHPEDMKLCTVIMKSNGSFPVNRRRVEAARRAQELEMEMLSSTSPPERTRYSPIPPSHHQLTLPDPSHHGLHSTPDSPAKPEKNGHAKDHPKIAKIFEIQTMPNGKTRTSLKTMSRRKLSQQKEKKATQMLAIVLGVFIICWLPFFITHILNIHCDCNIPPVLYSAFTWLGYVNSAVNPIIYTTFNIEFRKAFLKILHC

[8] = target: Voltage-dependent L-type calcium channel subunit alpha-1C (Rattus norvegicus, UniProt P22002); experiment: Displacement of [3H]nitrendipine from rat brain Cav1.2 dihydropyridine site after 90 mins by scintillation counting analysis
Adenosine receptor A2a = Adenosine receptor A2a (Homo sapiens, UniProt P29274); experiment: Displacement of [3H]CGS21680 from recombinant human adenosine A2A receptor after 120 mins by scintillation counting analysis
Chain of Adenosine receptor A2a (P29274 whole entry): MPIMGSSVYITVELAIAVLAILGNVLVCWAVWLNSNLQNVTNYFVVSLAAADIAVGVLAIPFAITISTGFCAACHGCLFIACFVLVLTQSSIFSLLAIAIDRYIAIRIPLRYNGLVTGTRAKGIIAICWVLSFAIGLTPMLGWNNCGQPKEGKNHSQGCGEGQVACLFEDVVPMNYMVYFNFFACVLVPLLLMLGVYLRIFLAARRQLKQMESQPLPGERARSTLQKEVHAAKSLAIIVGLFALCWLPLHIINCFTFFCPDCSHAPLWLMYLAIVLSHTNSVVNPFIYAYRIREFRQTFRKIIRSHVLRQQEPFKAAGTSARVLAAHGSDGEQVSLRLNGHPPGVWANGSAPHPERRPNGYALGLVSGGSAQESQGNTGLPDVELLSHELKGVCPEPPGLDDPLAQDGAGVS

[9] = target: Alpha-2A adrenergic receptor (Homo sapiens, UniProt P08913); experiment: Displacement of [3H]RX 821002 from recombinant human alpha 2A adrenoceptor after 60 mins by scintillation counting analysis
Cytochrome P450 3A4 = Cytochrome P450 3A4 (Homo sapiens, UniProt P08684); experiment: Induction of CYP3A4 in human HepaRG cells at 10 uM measured after 24 hrs by qRT-PCR analysis relative to rifampicin; type: ADME, cell-based; conditions: hepatocytes
Outline: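 Cryopreserved HepaRG cells were plated on collagen I in Williams' E medium with GlutaMAX. Positive controls were omeprazole 50 μM (CYP1A2), phenobarbital 1 mM (CYP2B6) and rifampicin 10 μM (CYP3A4). mRNA was read by TaqMan qPCR with GAPDH as reference, using ΔΔCt, and expressed as % of the positive control.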

[10] = target: cGMP-inhibited 3',5'-cyclic phosphodiesterase 3A (Homo sapiens, UniProt Q14432); experiment: Activity at human recombinant PDE3A using [3H]cAMP as substrate measured after 15 mins by scintillation counting analysis
[11] = target: Sodium-dependent dopamine transporter (Homo sapiens, UniProt Q01959); experiment: Displacement of [3H]BTCP from recombinant human dopamine transporter after 120 mins by scintillation counting analysis
Glucocorticoid receptor = Glucocorticoid receptor (Homo sapiens, UniProt P04150); experiment: Displacement of [3H]dexamethasone from recombinant human GR after 360 mins by scintillation counting analysis
Chain of Glucocorticoid receptor (P04150 whole entry): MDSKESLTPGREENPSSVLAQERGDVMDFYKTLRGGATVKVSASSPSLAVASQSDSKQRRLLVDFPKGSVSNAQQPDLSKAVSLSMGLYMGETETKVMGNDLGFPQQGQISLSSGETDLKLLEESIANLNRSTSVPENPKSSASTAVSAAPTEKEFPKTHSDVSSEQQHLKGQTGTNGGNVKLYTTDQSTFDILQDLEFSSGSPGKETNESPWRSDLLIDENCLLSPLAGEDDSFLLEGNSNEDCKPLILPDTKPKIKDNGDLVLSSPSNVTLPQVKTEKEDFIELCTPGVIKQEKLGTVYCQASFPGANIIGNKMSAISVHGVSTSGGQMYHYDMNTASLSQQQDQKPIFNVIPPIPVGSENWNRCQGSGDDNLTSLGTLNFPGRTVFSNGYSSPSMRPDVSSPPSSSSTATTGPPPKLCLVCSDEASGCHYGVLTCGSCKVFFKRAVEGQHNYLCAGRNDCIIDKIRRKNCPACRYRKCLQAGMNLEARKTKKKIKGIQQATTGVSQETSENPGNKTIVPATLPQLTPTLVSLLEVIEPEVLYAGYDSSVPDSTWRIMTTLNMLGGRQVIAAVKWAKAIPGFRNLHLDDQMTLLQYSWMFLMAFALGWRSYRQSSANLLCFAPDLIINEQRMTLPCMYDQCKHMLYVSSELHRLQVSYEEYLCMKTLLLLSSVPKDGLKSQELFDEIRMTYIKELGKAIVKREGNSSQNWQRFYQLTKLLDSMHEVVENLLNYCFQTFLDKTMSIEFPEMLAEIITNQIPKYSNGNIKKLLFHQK

[12] = target: Sodium-dependent serotonin transporter (Homo sapiens, UniProt P31645); experiment: Displacement of [3H]imipramine from recombinant human serotonin transporter after 120 mins by scintillation counting analysis
Chain of Sodium-dependent serotonin transporter (P31645 whole entry): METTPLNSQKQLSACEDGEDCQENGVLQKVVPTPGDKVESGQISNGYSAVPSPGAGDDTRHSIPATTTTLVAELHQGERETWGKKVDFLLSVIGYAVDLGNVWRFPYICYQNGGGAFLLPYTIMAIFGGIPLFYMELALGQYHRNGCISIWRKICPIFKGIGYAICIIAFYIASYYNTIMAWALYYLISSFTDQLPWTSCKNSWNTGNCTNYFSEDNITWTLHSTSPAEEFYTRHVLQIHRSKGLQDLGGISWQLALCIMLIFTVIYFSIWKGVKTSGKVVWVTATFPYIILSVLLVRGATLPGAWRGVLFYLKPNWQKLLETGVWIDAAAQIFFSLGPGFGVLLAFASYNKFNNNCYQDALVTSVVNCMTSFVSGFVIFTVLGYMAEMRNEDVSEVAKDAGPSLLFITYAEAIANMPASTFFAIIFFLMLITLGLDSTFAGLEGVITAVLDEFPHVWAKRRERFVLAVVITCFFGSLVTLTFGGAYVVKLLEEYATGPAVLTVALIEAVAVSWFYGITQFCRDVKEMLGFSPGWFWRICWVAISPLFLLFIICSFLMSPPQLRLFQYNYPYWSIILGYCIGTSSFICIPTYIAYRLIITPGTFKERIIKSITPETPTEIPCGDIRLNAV

[13] = target: Muscarinic acetylcholine receptor M2 (Homo sapiens, UniProt P08172); experiment: Displacement of [3H]AF-DX 384 from recombinant human M2 receptor after 60 mins by scintillation counting analysis
Androgen receptor = Androgen receptor (Homo sapiens, UniProt P10275); experiment: Displacement of [3H]methyltrienolone from recombinant human AR after 1440 mins by scintillation counting analysis
Histamine H2 receptor = Histamine H2 receptor (Homo sapiens, UniProt P25021); experiment: Displacement of [125I]APT from recombinant human H2 receptor after 120 mins by scintillation counting analysis
Chain of Histamine H2 receptor (P25021 whole entry): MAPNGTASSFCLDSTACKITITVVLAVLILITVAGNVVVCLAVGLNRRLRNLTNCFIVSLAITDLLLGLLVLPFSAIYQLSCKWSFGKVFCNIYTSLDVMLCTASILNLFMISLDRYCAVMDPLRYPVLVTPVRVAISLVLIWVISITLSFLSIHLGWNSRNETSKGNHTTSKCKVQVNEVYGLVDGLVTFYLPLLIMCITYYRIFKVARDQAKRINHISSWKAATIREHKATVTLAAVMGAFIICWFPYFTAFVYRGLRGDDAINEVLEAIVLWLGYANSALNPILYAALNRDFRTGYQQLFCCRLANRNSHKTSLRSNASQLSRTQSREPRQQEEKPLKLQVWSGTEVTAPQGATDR

[14] = Cmax in C57BL6 mouse plasma at 0.3 mg/kg, po measured at 2 hrs post dose by LC-MS/MS analysis; type: ADME, organism-based; design: dose 0.3 mg/kg, route oral
Outline: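 Female C57BL6 mice, 8 weeks old, received a single oral dose of 0.3 mg/kg in 1% NMP/0.3% Tween 80 in 0.5% Na-CMC. […] Maximum observed concentrations are reported; plasma clearance and half-life come from PK analysis.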

O=C(Nc1ccc(OC(F)F)nc1)NC1CCN(c2ncnc3c2nc(-c2ccccc2Cl)n3-c2ccc(Cl)cc2)CC1
< 10%: Activity (Cytochrome P450 3A4)
> 10 µM: EC50 [1] | IC50 [1] | EC50 [2] | IC50 [2] | EC50 [3] | IC50 [3] | EC50 (Histamine H1 receptor) | IC50 (Histamine H1 receptor) | EC50 (Mu-type opioid receptor) | IC50 (Mu-type opioid receptor) | EC50 (Vasopressin V1a receptor) | IC50 (Vasopressin V1a receptor) | EC50 (Endothelin-1 receptor) | IC50 (Endothelin-1 receptor) | EC50 [4] | IC50 [4] | EC50 [5] | IC50 [5] | EC50 [7] | IC50 [7] | EC50 (D(2) dopamine receptor) | IC50 (D(2) dopamine receptor) | EC50 [8] | IC50 [8] | EC50 (Adenosine receptor A2a) | IC50 (Adenosine receptor A2a) | EC50 [9] | IC50 [9] | EC50 [10] | IC50 [10] | EC50 [11] | IC50 [11] | EC50 (Glucocorticoid receptor) | IC50 (Glucocorticoid receptor) | EC50 [12] | IC50 [12] | EC50 [13] | IC50 [13] | EC50 (Androgen receptor) | IC50 (Androgen receptor) | EC50 (Histamine H2 receptor) | IC50 (Histamine H2 receptor)
active: Activity (Mus musculus)
594 min: half-life [6]
940 ng/mL: Cmax [14]
